Calls of active or inactive are those of the source. The calls are words filed in the database; no cut-off is given here.
Experiments:
K562 [1] = test: Growth inhibition of human K562 cells at 5 umol/L after 48 hrs by MTT assay relative to control; assay type: functional; details: K562, 48 h, read-out: GI
Procedure, shortened: (§1)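 Cells kept in DMEM/10% FBS at 37 °C, 5% CO2, seeded at 4×10^3–8×10^3 cells/well, 24 h attachment, then 48 h with compound at 5 µmol/L. MTT (5 mg/mL solution) added for 4 h at 37 °C, formazan taken up in DMSO, A490 read. Percent inhibition as mean ± SD of three independent experiments. Doxorubicin as positive control.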

PC-3 [2] = test: Induction of apoptosis in human PC3 cells assessed as early apoptotic cells at 5 umol/L after 48 hrs by annexin V-FITC/propidium iodide staining based flow cytometry (reference value: 4%); assay type: functional
K562 [3] = test: Induction of apoptosis in human K562 cells assessed as early apoptotic cells at 5 umol/L after 48 hrs by annexin V-FITC/propidium iodide staining based flow cytometry (reference value: 4%); assay type: functional
HEL [4] = test: Induction of morphological changes in HEL cells assessed as formation of apoptotic bodies at 5 umol/L after 48 hrs by inverted fluorescence microscopic analysis; assay type: functional, cell-based; details: Homo sapiens
Procedure, shortened: (§2)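 Cells cultured in DMEM/10% FBS at 37 °C, 5% CO2. Exposed 48 h to 5 µmol/L compound alongside DMSO controls. Morphology (cell number, rounding, spacing, apoptotic bodies, spindle shape) observed under an inverted microscope with CCD camera.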

HEL [5] = test: Cell cycle arrest in HEL cells assessed as decrease in S phase accumulation at 5 umol/L after 48 hrs by propidium iodide staining based flow cytometry; assay type: functional; details: Homo sapiens
Procedure, shortened: (§3)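 Cells grown in DMEM with 10% FBS and penicillin/streptomycin at 37 °C, 5% CO2, and passaged at least 3 times after thawing. Treated 48 h at 5 µmol/L, DMSO-treated controls. Harvested by trypsin, PBS-washed, fixed in ice-cold ethanol, blocked 1 h at 4 °C in 5% BSA/PBS, RNase 1 µg/mL 30 min at 37 °C, PI 20 µg/mL final. Phase percentages read from PI histograms. Mean ± SD, three independent experiments.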

K562 [6] = test: Induction of apoptosis in human K562 cells assessed as necrotic cells at 5 umol/L after 48 hrs by annexin V-FITC/propidium iodide staining based flow cytometry (reference value: 1.2%); assay type: functional
HEL [7] = test: Growth inhibition of HEL cells at 5 umol/L after 48 hrs by MTT assay relative to control; assay type: functional; details: Homo sapiens, read-out: GI; procedure, shortened: as §1
PC-3 [8] = test: Cell cycle arrest in human PC3 cells assessed as decrease in S phase accumulation at 5 umol/L after 48 hrs by propidium iodide staining based flow cytometric method; assay type: functional; procedure, shortened: as §3
MDA-MB-231 [9] = test: Induction of morphological changes in human MDA-MB-231 cells assessed as reduction in number of apoptotic bodies at 5 umol/L after 48 hrs by inverted microscopic method
MDA-MB-231 [10] = test: Induction of apoptosis in human MDA-MB-231 cells assessed as effect on cell adherence at 5 umol/L after 48 hrs by inverted microscopic method; assay type: functional, cell-based; procedure, shortened: as §2
PC-3 [11] = test: Induction of apoptosis in human PC3 cells assessed as viable cells at 5 umol/L after 48 hrs by annexin V-FITC/propidium iodide staining based flow cytometry (reference value: 86.7%); assay type: functional; details: PC-3, 48 h, read-out: Activity
HEL [12] = test: Induction of apoptosis in HEL cells assessed as early apoptotic cells at 5 umol/L after 48 hrs by annexin V-FITC/propidium iodide staining based flow cytometry (reference value: 2.6 to 4.2%); assay type: functional, Homo sapiens
K562 [13] = test: Induction of morphological changes in human K562 cells assessed as increase in cell rounding at 5 umol/L after 48 hrs by inverted microscopic method; assay type: functional, cell-based; procedure, shortened: as §2
HEL [14] = test: Induction of apoptosis in HEL cells assessed as late apoptotic cells at 5 umol/L after 48 hrs by annexin V-FITC/propidium iodide staining based flow cytometry (reference value: 1.6 to 3.3%); assay type: functional, Homo sapiens
MDA-MB-231 [15] = test: Induction of apoptosis in human MDA-MB-231 cells assessed as early apoptotic cells at 5 umol/L after 48 hrs by annexin V-FITC/propidium iodide staining based flow cytometry (reference value: 3%); assay type: functional
PC-3 [16] = test: Cell cycle arrest in human PC3 cells assessed as decrease in G2 phase accumulation at 5 umol/L after 48 hrs by propidium iodide staining based flow cytometric method; assay type: functional; procedure, shortened: as §3
K562 [17] = test: Induction of apoptosis in human K562 cells assessed as late apoptotic cells at 5 umol/L after 48 hrs by annexin V-FITC/propidium iodide staining based flow cytometry (reference value: 2.3%); assay type: functional
MDA-MB-231 [18] = test: Induction of apoptosis in human MDA-MB-231 cells assessed as spindle like formation at 5 umol/L after 48 hrs by inverted microscopic method; assay type: functional, cell-based; procedure, shortened: as §2
K562 [19] = test: Cell cycle arrest in human K562 cells assessed as decrease in G1 phase accumulation at 5 umol/L after 48 hrs by propidium iodide staining based flow cytometry; assay type: functional; procedure, shortened: as §3
MDA-MB-231 [20] = test: Induction of apoptosis in human MDA-MB-231 cells assessed as necrotic cells at 5 umol/L after 48 hrs by annexin V-FITC/propidium iodide staining based flow cytometry (reference value: 3.4%); assay type: functional
MDA-MB-231 [21] = test: Induction of apoptosis in human MDA-MB-231 cells assessed as viable cells at 5 umol/L after 48 hrs by annexin V-FITC/propidium iodide staining based flow cytometry (reference value: 91.3%); assay type: functional; details: MDA-MB-231, 48 h, read-out: Activity
PC-3 [22] = test: Induction of morphological changes in human PC3 cells assessed as increase in formation of apoptotic bodies at 5 umol/L after 48 hrs by inverted microscopic method; assay type: functional, cell-based
Procedure, shortened: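 PC3 cells were kept in DMEM with 10% FBS, penicillin and streptomycin at 37 °C under 5% CO2, and were passaged at least 3 times after thawing. Cells were seeded at 4 × 10^3 to 8 × 10^3 cells/well and left to adhere for 24 h. They were then exposed to 5 µmol/L compound for 48 h. Morphology was viewed by inverted microscope against DMSO-treated controls.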

PC-3 [23] = test: Cytotoxicity against human PC3 cells after 48 hrs by MTT assay; assay type: functional, cell-based
Procedure, shortened: (§4)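 Cells kept in DMEM/10% FBS at 37 °C, 5% CO2, seeded at 4×10^3–8×10^3 cells/well and left 24 h to adhere. Exposed 48 h to a range of concentrations. MTT (5 mg/mL solution) added for 4 h at 37 °C, formazan dissolved in DMSO, absorbance read at 490 nm. IC50 derived from concentration–inhibition relation. Doxorubicin as positive control.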

MDA-MB-231 [24] = test: Cytotoxicity against human MDA-MB-231 cells after 48 hrs by MTT assay; assay type: functional, cell-based; procedure, shortened: as §4
HEL [25] = test: Induction of morphological changes in HEL cells assessed as reduction in cell number at 5 umol/L after 48 hrs by inverted fluorescence microscopic analysis; assay type: functional, cell-based; details: Homo sapiens; procedure, shortened: as §2
MDA-MB-231 [26] = test: Induction of morphological changes in human MDA-MB-231 cells assessed as increase in cell rounding at 5 umol/L after 48 hrs by inverted microscopic method; assay type: functional, cell-based; procedure, shortened: as §2
PC-3 [27] = test: Cell cycle arrest in human PC3 cells assessed as increase in G1 phase accumulation at 5 umol/L after 48 hrs by propidium iodide staining based flow cytometric method; assay type: functional; procedure, shortened: as §3
K562 [28] = test: Potency index, ratio of compound effect to (E)-2-Hydroxy-4,4-dimethoxy-3,5-diprenylchalcone effect for growth inhibition of human K562 cells; assay type: functional

COc1c(CC=C(C)C)cc(C(=O)/C=C/c2cccnc2)c(O)c1CC=C(C)C
inhibition of growth at 5 µM (K562 [1]): 86.2%
Activity (PC-3 [2]): 1.8%
Activity (K562 [3]): 10.1%
Activity (HEL [4]): inactive
Activity (HEL [5]): Active
Activity (K562 [6]): 11.3%
inhibition of growth at 5 µM (HEL [7]): 91.7%
Activity (PC-3 [8]): Active
Activity (MDA-MB-231 [9]): Active
Activity (MDA-MB-231 [10]): Active
viability at 5 µM (PC-3 [11]): 44.9%
Activity (HEL [12]): 5.6%
Activity (K562 [13]): Active
Activity (HEL [14]): 7.1%
Activity (MDA-MB-231 [15]): 13.8%
Activity (PC-3 [16]): Active
Activity (K562 [17]): 14.6%
Activity (MDA-MB-231 [18]): Active
Activity (K562 [19]): Active
Activity (MDA-MB-231 [20]): 14.1%
viability at 5 µM (MDA-MB-231 [21]): 35.2%
Activity (PC-3 [22]): Active
Activity (PC-3 [23]): Dose-dependent effect
IC50 (PC-3 [23]; PC-3, 48 h): 2.92 µM
Activity (MDA-MB-231 [24]): Dose-dependent effect
IC50 (MDA-MB-231 [24]; MDA-MB-231, 48 h): 3.14 µM
Activity (HEL [25]): Active
Activity (MDA-MB-231 [26]): Active
Activity (PC-3 [27]): Active
Ratio (K562 [28]): 3 - 4
